Reference: ChEMBL document CHEMBL1154006, “Optimisation of a series of potent, selective and orally bioavailable GlyT1 inhibitors” (Bioorg Med Chem Lett, 2009)

Experiments:
[1] = target: T1, Sodium- and chloride-dependent glycine transporter 1 (Homo sapiens) (UniProt P48067); experiment: Inhibition of [3H]glycine uptake at human glycine transporter 1 expressed in human JAR cells at 3 uM after 3 hrs by scintillation counting; assay type: cell-based
T1 sequence (whole entry): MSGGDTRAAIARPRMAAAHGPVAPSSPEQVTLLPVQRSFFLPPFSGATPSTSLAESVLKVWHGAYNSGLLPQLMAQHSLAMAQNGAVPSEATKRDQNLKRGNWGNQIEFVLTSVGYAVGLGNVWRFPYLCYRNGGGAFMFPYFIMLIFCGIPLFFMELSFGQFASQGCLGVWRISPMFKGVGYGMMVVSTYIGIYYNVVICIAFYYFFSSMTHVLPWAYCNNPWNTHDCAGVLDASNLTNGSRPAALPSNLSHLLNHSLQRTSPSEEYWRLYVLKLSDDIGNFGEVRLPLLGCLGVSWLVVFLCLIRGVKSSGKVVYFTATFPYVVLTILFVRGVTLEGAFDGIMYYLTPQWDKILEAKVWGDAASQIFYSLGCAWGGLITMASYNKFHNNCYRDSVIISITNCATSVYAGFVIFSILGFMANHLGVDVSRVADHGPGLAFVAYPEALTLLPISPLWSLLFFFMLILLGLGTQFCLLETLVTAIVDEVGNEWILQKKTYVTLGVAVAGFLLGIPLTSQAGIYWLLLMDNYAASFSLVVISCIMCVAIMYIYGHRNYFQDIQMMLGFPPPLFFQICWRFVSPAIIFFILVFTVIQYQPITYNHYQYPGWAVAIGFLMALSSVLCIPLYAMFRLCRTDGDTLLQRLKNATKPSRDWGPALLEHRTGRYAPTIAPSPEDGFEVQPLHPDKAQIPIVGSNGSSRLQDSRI

[2] = target: T2, Sodium- and chloride-dependent glycine transporter 1 (Homo sapiens, UniProt P48067); experiment: Inhibition of [3H]glycine uptake at human glycine transporter 1 expressed in human JAR cells after 3 hrs by scintillation counting; assay type: cell-based
T2 sequence (P48067 whole entry): T1 sequence (whole entry)

[3] = Metabolic stability in rat liver microsomes assessed as parent compound turnover at 1 uM after 15 mins; assay type: ADME, Microsome; settings: read-out: Stability
Method in brief: (§1)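 Test compounds at 1 μM incubated at 37 °C for 15 min with liver microsomes (rat, dog or human) at 0.5 mg/ml protein. Cosolvent was 0.99% MeCN + 0.01% DMSO. Read-out is % turnover of parent.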

[4] = Metabolic stability in dog liver microsomes assessed as parent compound turnover at 1 uM after 15 mins; assay type: ADME, Canis lupus familiaris, Microsome; settings: read-out: Stability; method in brief: as §1
[5] = Metabolic stability in human liver microsomes assessed as parent compound turnover at 1 uM after 15 mins; assay type: ADME, Microsome; settings: read-out: Stability; method in brief: as §1
[6] = target: T3, Sodium- and chloride-dependent glycine transporter 2 (Homo sapiens, UniProt Q9Y345); experiment: Inhibition of human glycine transporter 2
T3 sequence (Q9Y345 whole entry): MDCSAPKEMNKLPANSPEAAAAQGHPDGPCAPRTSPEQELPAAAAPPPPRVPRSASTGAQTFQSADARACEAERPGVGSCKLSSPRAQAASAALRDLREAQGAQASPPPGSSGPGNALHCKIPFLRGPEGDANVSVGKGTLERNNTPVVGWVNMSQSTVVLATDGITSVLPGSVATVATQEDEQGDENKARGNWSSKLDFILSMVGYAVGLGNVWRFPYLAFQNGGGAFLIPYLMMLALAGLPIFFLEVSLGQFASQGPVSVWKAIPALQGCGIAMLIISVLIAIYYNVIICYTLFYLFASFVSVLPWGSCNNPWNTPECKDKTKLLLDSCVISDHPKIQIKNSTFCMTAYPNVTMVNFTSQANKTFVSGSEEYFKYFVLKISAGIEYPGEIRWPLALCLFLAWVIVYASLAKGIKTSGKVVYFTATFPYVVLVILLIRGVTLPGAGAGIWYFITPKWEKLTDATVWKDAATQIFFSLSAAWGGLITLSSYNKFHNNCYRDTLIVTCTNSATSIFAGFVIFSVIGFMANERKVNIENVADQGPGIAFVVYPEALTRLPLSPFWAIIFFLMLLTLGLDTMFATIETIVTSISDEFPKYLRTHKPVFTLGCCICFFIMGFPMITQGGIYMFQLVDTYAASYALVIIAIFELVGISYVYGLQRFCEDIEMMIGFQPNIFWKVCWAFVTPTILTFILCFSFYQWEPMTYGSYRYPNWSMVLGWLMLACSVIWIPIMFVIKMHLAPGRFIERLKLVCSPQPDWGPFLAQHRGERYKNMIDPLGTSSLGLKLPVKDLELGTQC

[7] = Bioavailability in Sprague-Dawley rat at 0.1 mg/kg, iv and 1 mg/kg, po; assay type: ADME, organism-based; settings: in vivo
Method in brief: (§2)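 Six male Sprague-Dawley rats were used. Three received 0.1 mg/kg i.v. and three received 1 mg/kg p.o.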

[8] = Plasma clearance in Sprague-Dawley rat at 0.1 mg/kg, iv and 1 mg/kg, po; assay type: ADME, organism-based; method in brief: as §2
[9] = Half life in Sprague-Dawley rat at 0.1 mg/kg, iv and 1 mg/kg, po; assay type: ADME, organism-based; settings: in vivo; method in brief: as §2
Rattus norvegicus = experiment: In vivo occupancy of glycine transporter 1 in rat; assay type: functional
[10] = Volume of distribution at steady state in Sprague-Dawley rat at 0.1 mg/kg, iv and 1 mg/kg, po; assay type: ADME, organism-based; settings: in vivo, read-out: Vdss; method in brief: as §2
Mus musculus = experiment: Ex vivo occupancy of glycine transporter 1 in po dosed mouse; assay type: functional
[11] = Clearance in Sprague-Dawley rat at 0.1 mg/kg, iv and 1 mg/kg, po; assay type: ADME, organism-based; settings: in vivo; method in brief: as §2
[12] = Volume of distribution in Sprague-Dawley rat at 0.1 mg/kg, iv and 1 mg/kg, po; assay type: ADME, organism-based; settings: in vivo; method in brief: as §2

SMILES | IC50 [2] [nM] | metabolised at 0.25 h, 1 µM [3] [%] | metabolised at 0.25 h, 1 µM [4] [%] | metabolised at 0.25 h, 1 µM [5] [%] | also measured
O=C(NCC1(c2ncccc2F)CCN(S(=O)(=O)c2ccccc2)CC1)c1ccc(Cl)cc1Cl |  |  |  |  | inhibition [1]: 38%
Cn1cnc(S(=O)(=O)N2CCC(CNC(=O)c3ccc(Cl)cc3Cl)(CC3CC3)CC2)n1 |  |  |  |  | inhibition [1]: 13%
Cn1cc(S(=O)(=O)[C@H]2CC[C@@](CNC(=O)c3ccc(Cl)cc3Cl)(CC3CC3)CC2)nn1 | 1.89 | 23 |  | 28 | bioavailability [7]: 59%; clearance [8]: 16 mL/min/kg; half-life [9]: 1.8 h; Occ50 (Rattus norvegicus): 2.2 mg/kg; Vd [10]: 2.3 L/kg
Cn1cc(S(=O)(=O)N2CC(CNC(=O)c3ccc(Cl)cc3Cl)(c3ncccc3F)C2)cn1 | 2.95 | 56 | < 5 | 25 | 
O=C(NCC1(c2ncccc2F)CCN(S(=O)(=O)Cc2ccccc2)CC1)c1ccc(Cl)cc1Cl |  |  |  |  | inhibition [1]: 33%
Cn1cc(S(=O)(=O)N2CCC(CNC(=O)c3ccc(Cl)cc3Cl)(CC3CC3)CC2)nn1 | 0.32 | 88 | 34 | 43 | Occ50 (Mus musculus): <1 mg/kg; bioavailability [7]: 27%; half-life [9]: 1.1 h; clearance [11]: 39 mL/min/kg; Vd [12]: 2.2 L/kg; IC50 [6]: > 10000 nM
O=C(NCC1(c2ncccc2F)CCN(S(=O)(=O)c2cccnc2)CC1)c1ccc(Cl)cc1Cl | 11.6 | 99 | 96 | 99 | 
Cn1ncnc1S(=O)(=O)N1CCC(CNC(=O)c2ccc(Cl)cc2Cl)(CC2CC2)CC1 | 314 |  |  |  | 
Cc1nc(S(=O)(=O)N2CCC(CNC(=O)c3ccc(Cl)cc3Cl)(c3ncccc3F)CC2)cn1C |  |  |  |  | inhibition [1]: 31%
CCn1cc(S(=O)(=O)N2CCC(CNC(=O)c3ccc(Cl)cc3Cl)(CC3CC3)CC2)nn1 | 28.2 |  |  |  | 
O=C(NCC1(c2ncccc2F)CCN(S(=O)(=O)c2ccc(Cl)s2)CC1)c1ccc(Cl)cc1Cl |  |  |  |  | inhibition [1]: 20%
CCn1cc(S(=O)(=O)N2CC(CNC(=O)c3ccc(Cl)cc3Cl)(CC3CC3)C2)nn1 | 2.58 | 65 | 44 | 45 | 
Cn1nncc1S(=O)(=O)N1CC(CNC(=O)c2ccc(Cl)cc2Cl)(CC2CC2)C1 | 185 |  |  |  | 
O=C(NCC1(CC2CC2)CCN(S(=O)(=O)c2cn(CC(F)(F)F)nn2)CC1)c1ccc(Cl)cc1Cl | 502 |  |  |  | 
Cn1cc(S(=O)(=O)N2CC(CNC(=O)c3ccc(Cl)cc3Cl)(CC3CC3)C2)nn1 | 0.1 | 88 | 24 | 32 | 
O=C(NCC1(c2ncccc2F)CCN(S(=O)(=O)c2cccs2)CC1)c1ccc(Cl)cc1Cl | 125 | 98 | 72 |  | 
O=C(NCC1(c2ncccc2F)CCN(S(=O)(=O)CC2CC2)CC1)c1ccc(Cl)cc1Cl | 2 | 78 | 20 | 21 | 
Cn1cc(S(=O)(=O)N2CC(CNC(=O)c3ccc(Cl)cc3Cl)(CC3CC3)C2)cn1 | 3.62 | 17 | 70 | 21 | Occ50 (Mus musculus): 3.8 mg/kg; bioavailability [7]: 48%; clearance [8]: 46 mL/min/kg; half-life [9]: 2.4 h; IC50 [6]: > 10000 nM

Second part, led by results:

IC50 [2] [nM] | metabolised at 0.25 h, 1 µM [3] [%] | metabolised at 0.25 h, 1 µM [4] [%] | metabolised at 0.25 h, 1 µM [5] [%] | SMILES | also measured
124 |  |  |  | Cn1cnnc1S(=O)(=O)N1CCC(CNC(=O)c2ccc(Cl)cc2Cl)(CC2CC2)CC1 | 
871 |  |  |  | O=C(NCC1(CC2CC2)CN(S(=O)(=O)c2c[nH]nn2)C1)c1ccc(Cl)cc1Cl | 
5.43 | 55 | 24 | 42 | Cn1cc(S(=O)(=O)N2CCC(CNC(=O)c3ccc(Cl)cc3Cl)(c3ncccc3F)CC2)cn1 | IC50 [6]: > 10000 nM
132 |  |  |  | Cn1ncc(S(=O)(=O)N2CC(CNC(=O)c3ccc(Cl)cc3Cl)(CC3CC3)C2)n1 | 
1.74 | 30 | 21 |  | Cn1cnc(S(=O)(=O)N2CCC(CNC(=O)c3ccc(Cl)cc3Cl)(c3ncccc3F)CC2)c1 | IC50 [6]: > 10000 nM
4.33 | 73 | 25 | 23 | CCCS(=O)(=O)N1CCC(CNC(=O)c2ccc(Cl)cc2Cl)(c2ncccc2F)CC1 | 
10.3 | 5 | 38 | 10 | Cn1cc(S(=O)(=O)N2CCC(CNC(=O)c3ccc(Cl)cc3Cl)(CC3CC3)CC2)cn1 | IC50 [6]: > 10000 nM
0.65 | 6 | 17 | 20 | Cn1cc(S(=O)(=O)N2CCC(CNC(=O)c3ccc(Cl)cc3Cl)(c3ncccc3F)CC2)nn1 | Occ50 (Mus musculus): 7.5 mg/kg; bioavailability [7]: 3%; half-life [9]: 0.3 h; IC50 [6]: > 10000 nM
0.31 | 15 | 5 | 22 | Cn1cc(S(=O)(=O)N2CC(CNC(=O)c3ccc(Cl)cc3Cl)(c3ncccc3F)C2)nn1 | 
5.44 | 10 |  | 28 | Cn1cc(S(=O)(=O)[C@H]2CC[C@](CNC(=O)c3ccc(Cl)cc3Cl)(CC3CC3)CC2)nn1 | bioavailability [7]: 105%; clearance [8]: 34 mL/min/kg; half-life [9]: 1.1 h; Occ50 (Rattus norvegicus): 3.4 mg/kg; Vd [10]: 2.6 L/kg
